The values that follow come from ChEMBL document CHEMBL2176931, “Plakilactones from the marine sponge Plakinastrella mamillaris. Discovery of a new class of marine ligands of peroxisome proliferator-activated receptor γ” (J Med Chem, 2012).

Experiment [1] concerns the target T1, Peroxisome proliferator-activated receptor alpha (Homo sapiens) (UniProt Q07869).
T1 sequence (whole entry): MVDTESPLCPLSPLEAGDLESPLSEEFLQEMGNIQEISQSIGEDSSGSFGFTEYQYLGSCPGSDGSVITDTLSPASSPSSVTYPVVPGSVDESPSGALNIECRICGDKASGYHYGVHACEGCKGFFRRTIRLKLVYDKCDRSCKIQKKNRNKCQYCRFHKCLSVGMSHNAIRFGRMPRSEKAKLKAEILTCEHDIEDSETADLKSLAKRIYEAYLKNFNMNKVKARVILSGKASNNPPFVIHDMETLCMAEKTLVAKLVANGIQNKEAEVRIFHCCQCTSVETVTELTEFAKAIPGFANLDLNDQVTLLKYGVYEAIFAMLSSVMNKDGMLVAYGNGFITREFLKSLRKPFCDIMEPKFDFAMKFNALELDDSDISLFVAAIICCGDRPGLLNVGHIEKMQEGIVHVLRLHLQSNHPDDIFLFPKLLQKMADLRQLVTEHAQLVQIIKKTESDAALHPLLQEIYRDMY
Put plainly: Transactivation of GAL4-fused PPARalpha ligand binding domain transfected in human HepG2 cells at 10 uM after 18 hrs by luciferase reporter gene assay. It is filed as cell-based.

The target of experiment [2] is T2, Peroxisome proliferator-activated receptor delta (Homo sapiens) (UniProt Q03181).
T2 sequence (whole entry): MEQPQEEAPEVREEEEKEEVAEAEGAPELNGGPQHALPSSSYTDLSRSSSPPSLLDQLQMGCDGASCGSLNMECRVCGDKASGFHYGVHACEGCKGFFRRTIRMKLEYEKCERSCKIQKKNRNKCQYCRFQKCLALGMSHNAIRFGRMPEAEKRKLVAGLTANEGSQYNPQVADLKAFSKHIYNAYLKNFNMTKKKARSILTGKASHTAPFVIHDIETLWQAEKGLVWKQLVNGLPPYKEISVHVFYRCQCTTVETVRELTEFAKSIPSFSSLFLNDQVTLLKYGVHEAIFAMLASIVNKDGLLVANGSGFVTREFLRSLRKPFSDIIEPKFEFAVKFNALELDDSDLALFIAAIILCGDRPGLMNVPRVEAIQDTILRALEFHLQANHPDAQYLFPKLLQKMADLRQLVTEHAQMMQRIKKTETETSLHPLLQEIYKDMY
Description: Transactivation of GAL4-fused PPARbeta ligand binding domain transfected in human HepG2 cells at 10 uM after 18 hrs by luciferase reporter gene assay. It is filed as cell-based. In general terms: A reporter such as luciferase makes a cellular process visible.

Experiment [3] has as its target T3, Peroxisome proliferator-activated receptor gamma (Homo sapiens) (UniProt P37231).
T3 sequence (whole entry): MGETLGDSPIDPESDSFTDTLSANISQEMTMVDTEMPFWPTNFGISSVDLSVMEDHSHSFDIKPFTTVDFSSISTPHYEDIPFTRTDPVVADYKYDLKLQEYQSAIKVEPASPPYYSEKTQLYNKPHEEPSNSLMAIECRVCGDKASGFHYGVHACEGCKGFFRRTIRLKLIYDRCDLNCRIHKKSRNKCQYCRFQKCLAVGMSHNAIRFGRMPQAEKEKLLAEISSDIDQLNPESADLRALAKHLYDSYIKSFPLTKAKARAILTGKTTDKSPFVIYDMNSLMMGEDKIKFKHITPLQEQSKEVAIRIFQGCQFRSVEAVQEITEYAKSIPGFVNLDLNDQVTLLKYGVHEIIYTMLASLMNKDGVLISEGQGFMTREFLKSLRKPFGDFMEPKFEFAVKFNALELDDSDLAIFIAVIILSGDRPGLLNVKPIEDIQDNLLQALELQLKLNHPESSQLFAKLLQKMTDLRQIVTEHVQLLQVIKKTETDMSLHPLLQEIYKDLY
Put plainly: Covalent binding affinity to N-terminal His6-tagged PPARgamma ligand binding domain (195 to 477 amino acid residues) by MALDI-MS and MALDI-MS/MS method. Put shortly: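 Protein–ligand adduct digested with trypsin (E:S 1:100, 1 h, 37 °C), desalted on C18 ZIP-TIP, analysed by MALDI-MS in reflectron positive mode with α-cyano-4-hydroxycinnamic acid matrix, m/z 700–5000; peptide numbering per full-length PPARγ.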

The target of experiment [4] is T3, Peroxisome proliferator-activated receptor gamma (Homo sapiens). Put plainly: Transactivation of PPARgamma in human HepG2 cells assessed as induction of CD36 mRNA expression at 10 uM after 18 hrs by RT-PCR analysis relative to untreated control. Format: cell-based. Put shortly: (§1)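 Serum-starved HepG2 cells (E-MEM, 10% FBS at maintenance, 37 °C) treated 18 h with 10 μM compound; total RNA by TRIzol, DNase I, random-primed RT; SYBR Green qPCR, 40 cycles; normalized to GAPDH, relative to untreated cells set to 1; triplicate, experiment repeated twice.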

For experiment [5] the target is unchanged. Description: (§2) Transactivation of GAL4-fused PPARgamma ligand binding domain transfected in human HepG2 cells by luciferase reporter gene assay. Format: cell-based. Put shortly: (§3)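 GAL4–PPARγ LBD luciferase transactivation in HepG2 cells; concentration–response at 1, 10 and 50 μM (rosiglitazone 10, 100, 500 nM); luciferase measured in cell extracts; relative EC50 estimated from curves; mean ± SE of three experiments.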

In experiment [6] the target is T4, Peroxisome proliferator-activated receptor gamma (Homo sapiens, UniProt P37231).
T4 sequence (P37231 whole entry): T3 sequence (whole entry)
The description is as §2. Format: cell-based. Put shortly: as §3

For experiment [7], the target named is T3, Peroxisome proliferator-activated receptor gamma (Homo sapiens). Put plainly: Transactivation of PPARgamma in human HepG2 cells assessed as induction of SCD1 mRNA expression at 10 uM after 18 hrs by RT-PCR analysis relative to untreated control. Format: cell-based. Put shortly: as §1
Experiment [8] has the same target. Description: Transactivation of PPARgamma in human HepG2 cells assessed as induction of PEPCK mRNA expression at 10 uM after 18 hrs by RT-PCR analysis relative to untreated control. It is filed as cell-based. Put shortly: as §1
Experiment [9] has the same target. Put plainly: Transactivation of GAL4-fused PPARgamma ligand binding domain transfected in human HepG2 cells at 10 uM after 18 hrs by luciferase reporter gene assay. It is filed as cell-based.
Experiment [10] shares this target. Description: Covalent binding affinity to N-terminal His6-tagged PPARgamma ligand binding domain (195 to 477 amino acid residues) at 20 uM after 60 to 180 mins by RP-LC-MS analysis. Put shortly:
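PPARγ-LBD (1 μM) incubated with compound (20 μM) in PBS pH 7.5 at 37 °C for 60 and 180 min; aliquots analysed by RP-LC-MS on C4 column, 20–70% aqueous acetonitrile gradient with 0.05% TFA/1% formic acid over 25 min, spectra m/z 1500–3000.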

For experiment [11] the target is unchanged. Description: Antagonist activity at GAL4-fused PPARgamma ligand binding domain transfected in human HepG2 cells assessed as decrease in rosiglitazone-induced transactivation at 50 uM after 18 hrs by luciferase reporter gene assay. Format: cell-based.
Experiment [12] has the same target. Description: Transactivation of PPARgamma in human THP1 cells assessed as decrease in LPS-induced MCP1 mRNA expression at 10 uM preincubated for 3 hrs prior to LPS challenge measured after 18 hrs by RT-PCR analysis relative to untreated control. It is filed as cell-based. Particulars: THP-1. A digest of the protocol:
(§4)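 Serum-starved THP-1 cells pretreated 3 h with 10 μM compound (rosiglitazone 100 nM reference), then LPS 1 μg/mL for 18 h; total RNA SYBR Green real-time PCR, GAPDH-normalized, expressed relative to untreated cells set to 1; triplicate, repeated twice.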

The target is the same in experiment [13]. Put plainly: Transactivation of PPARgamma in human THP1 cells assessed as decrease in LPS-induced IL6 mRNA expression at 10 uM preincubated for 3 hrs prior to LPS challenge measured after 18 hrs by RT-PCR analysis relative to untreated control. It is filed as cell-based. The conditions noted are these: THP-1. A digest of the protocol: as §4

pEC50: −log10 of the molar value. Active and inactive are the calls of the source. The calls are words filed in the database; no cut-off is given here.

One may read the pEC50 as the negative decadic logarithm of the EC50, by convention in mol/L. A high value points to a low EC50.

With `CCC1=C[C@@](CC)(C/C(=C\[C@H](O)CC)CC)OC1=O`, the outcome in experiment [1] and in experiment [2] was inactive.

Take `CCC1=C[C@@](CC)(C[C@H](/C=C/C(C)=O)CC)O/C1=C\C(=O)OC`: the outcome in [3], in experiment [7], in experiment [8], in experiment [9] and in [10] was Active. For the same molecule, the result in [4], in [1] and in [2] was inactive. In addition, the Activity entry in experiment [5] is “Dose-dependent effect”. For the same molecule, the negative logarithm of the EC50 (pEC50) in [6] is 5.30.

Regarding `CCC1=C[C@@](CC)(C/C(=C/[C@@H](O)CC)CC)O/C1=C\C(=O)OC`, the outcome in experiment [1] and in experiment [2] was inactive.

For `CCC1=C[C@@](CC)(C/C(=C/[C@@H](O)CC)CC)OC1=O`, the result in experiment [1] and in [2] was inactive.

For `CC/C=C/[C@H](CC)C[C@]1(CC)C=C(CC)/C(=C/C(=O)OC)O1`, the outcome in experiment [1] and in experiment [2] was inactive. For the same molecule, the outcome in experiment [11] was Active.

In the case of `CCC1=C[C@@](CC)(C[C@H](/C=C/[C@@H](C)O)CC)OC1=O`, the result in [1] and in experiment [2] was inactive.

Turning to `CC[C@@H]1C[C@@]2(CC)O/C(=C\C(=O)OC)[C@@]3(CC)OO[C@H]([C@@H](C)O)[C@@H]1[C@@H]23`, the outcome in [1] and in experiment [2] was inactive.

Consider `CCC1=C[C@@](CC)(C[C@H](/C=C/[C@H](C)O)CC)O/C1=C\C(=O)OC`, for which the result in [12], in experiment [4], in [7], in experiment [8], in [9] and in [13] was Active. Also, the Activity entry in experiment [5] was “Dose-dependent effect”. The molecule further had a negative-log EC50 (pEC50) in [6] of 5.00. In addition, the result in [1] and in [2] was inactive.

For `CCC1=C[C@@](CC)(C[C@H](/C=C/C(C)=O)CC)OC1=O`, the result in experiment [4], in experiment [7], in experiment [9] and in experiment [10] was Active. Moreover, in [5], the Activity entry is “Dose-dependent effect”. In [6], this molecule gave a pEC50 of 5.70. In addition, the outcome in experiment [1], in experiment [8] and in experiment [2] was inactive.

As to `CCC1=C[C@@](CC)(C/C(=C\[C@@H](O)CC)CC)OC1=O`, the result in experiment [1] and in [2] was inactive.

On to `CCCC[C@H](CC)C[C@]1(CC)C=C(CC)/C(=C/C(=O)OC)O1`, for which the outcome in experiment [1] and in experiment [2] was inactive. In addition, in experiment [11], the result was Active.

For the molecule `CCCC[C@H](CC)C[C@]1(CC)C=C(CC)C(=O)O1`, the result in experiment [1] and in experiment [2] was inactive.

Turning to `CCC1=C[C@@](CC)(C[C@@H](CC)CCC(C)=O)O/C1=C\C(=O)OC`, the result in experiment [9] and in experiment [10] was inactive.

Regarding `CC/C=C/[C@H](CC)C[C@]1(CC)C=C(CC)C(=O)O1`, the result in [1] and in experiment [2] was inactive.

Regarding `CCC1=C[C@@](CC)(C[C@@H](CC)CCC(C)=O)OC1=O`, the result in experiment [9] and in [10] was inactive.
